This is an account of results in ChEMBL document CHEMBL1909618, “Non-steroidal dissociated glucocorticoid agonists: indoles as A-ring mimetics and function-regulating pharmacophores” (Bioorg Med Chem Lett, 2011).

pEC50: −log10 of the molar value.

The target in data set [1] is T1, Glucocorticoid receptor (Homo sapiens) (UniProt P04150).
T1 sequence (whole entry): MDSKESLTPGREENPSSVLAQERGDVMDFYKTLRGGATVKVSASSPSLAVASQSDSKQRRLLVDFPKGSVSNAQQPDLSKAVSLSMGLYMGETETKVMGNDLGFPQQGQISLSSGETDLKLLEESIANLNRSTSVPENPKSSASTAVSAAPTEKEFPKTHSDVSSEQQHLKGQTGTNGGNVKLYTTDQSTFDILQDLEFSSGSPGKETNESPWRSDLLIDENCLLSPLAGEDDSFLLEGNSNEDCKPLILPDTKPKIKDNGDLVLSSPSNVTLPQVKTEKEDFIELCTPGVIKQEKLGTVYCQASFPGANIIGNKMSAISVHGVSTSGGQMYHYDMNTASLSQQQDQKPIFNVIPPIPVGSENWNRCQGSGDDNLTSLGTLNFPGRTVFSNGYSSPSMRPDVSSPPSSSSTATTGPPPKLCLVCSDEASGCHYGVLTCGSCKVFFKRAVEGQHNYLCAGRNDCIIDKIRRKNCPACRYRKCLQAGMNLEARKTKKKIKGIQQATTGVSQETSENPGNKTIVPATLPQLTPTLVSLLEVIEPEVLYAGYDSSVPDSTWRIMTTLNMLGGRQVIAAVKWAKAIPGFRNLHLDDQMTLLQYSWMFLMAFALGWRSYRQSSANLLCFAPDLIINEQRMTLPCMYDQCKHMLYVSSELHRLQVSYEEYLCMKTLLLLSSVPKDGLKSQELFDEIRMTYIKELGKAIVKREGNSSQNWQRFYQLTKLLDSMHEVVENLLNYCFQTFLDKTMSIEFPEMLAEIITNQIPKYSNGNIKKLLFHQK
Briefly: Agonist activity at glucocorticoid receptor in human HeLa cells transfected with luciferase gene linked to MMTV promoter assessed as luciferase transactivation activity relative to Dexamethasone. Type of data set: functional, cell-based. Put shortly:
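HeLa cells stably carrying an MMTV-luciferase construct were exposed to compound for 6 h at 37 °C, 5% CO2. Cells were then lysed and luminescence read with a Steady-Glo reagent. EC50 and % maximal efficacy were reported.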

Data set [2] has as its system Mus musculus. Kind of data set: Antiinflammatory activity in mouse plasma assessed as inhibition of LPS-induced TNFalpha production at 10 mg/kg, po administered 1 hr before LPS challenge measured after 1 hr. In kind it is functional. In short, it runs like this: (§1)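 Mice received compound orally in Cremophor RH 1 h before LPS challenge. Plasma TNF-α was measured 1 h after challenge. n = 8 per group; doses were 3 and 10 mg/kg.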

A short description of data set [3]: Cmax in B10.R3 mouse at 30 mg/kg, po. In kind it is ADME, organism-based. Also on record: dose 30 mg/kg, route oral. The settings on record: in vivo. In short, it runs like this:
(§2)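 Mouse PK: IV dose 1 mg/kg in PEG400/water (70:30); oral dose 30 mg/kg given as a suspension in 30% Cremophor. Values are the mean of 3 mice.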

A short description of data set [4]: AUC (infinity) in Sprague-Dawley rat at 30 mg/kg, po. In kind it is ADME, organism-based. Also on record: dose 30 mg/kg, route oral, time infinity. The following applies: plasma. In short, it runs like this:
(§3)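 Rat PK: IV dose 2 mg/kg in PEG400/water (70:30); oral dose 30 mg/kg in PEG400/H2O/Tween (80/18/2). Values are the mean of 3 rats.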

The target in data set [5] is T2, Glucocorticoid receptor (Homo sapiens, UniProt P04150).
T2 sequence (P04150 whole entry): T1 sequence (whole entry)
Briefly: Agonist activity at glucocorticoid receptor in human HeLa cells transfected with luciferase gene linked to MMTV promoter assessed as luciferase transactivation activity. Type of data set: functional, cell-based.

The target of data set [6] is T1, Glucocorticoid receptor (Homo sapiens). Kind of data set: Agonist activity at glucocorticoid receptor in HFF assessed as inhibition of IL1-induced IL-6 production after 18 to 24 hrs relative to Dexamethasone. In kind it is functional. Put shortly:
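Human foreskin fibroblasts stimulated with IL-1 (1 ng/mL) in the presence of test compound, incubated at 37 °C for 18–24 h. IL-6 in the culture medium was quantified by electrochemiluminescence, DELFIA or ELISA. IC50 and % maximal efficacy were reported.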

For data set [7], the system named is Mus musculus. Kind of data set: Toxicity in B10.R3 mouse collagen-induced arthritis model assessed as change in serum insulin level at 30 mg/kg, po qd for 5 weeks by ELISA relative to control. In kind it is organism-based. Also on record: dose 30 mg/kg, route oral. The settings on record: in vivo, 840 h.
A short description of data set [8]: Half life in B10.R3 mouse at 1 mg/kg, iv. In kind it is ADME, organism-based. Also on record: dose 1 mg/kg, route intravenous. The following applies: in vivo. Put shortly:
as §2

Data set [9] can be described thus: Volume of distribution at steady state in Sprague-Dawley rat at 2 mg/kg, iv. In kind it is ADME, organism-based. Also on record: dose 2 mg/kg, route intravenous. The settings on record: in vivo, read-out: Vdss. In short, it runs like this: as §3
A short description of data set [10]: AUC (infinity) in B10.R3 mouse at 30 mg/kg, po. The following applies: plasma. Type of data set: ADME, organism-based. Also on record: time infinity, dose 30 mg/kg, route oral. In short, it runs like this: as §2
Data set [11] can be described thus: Oral bioavailability in B10.R3 mouse at 30 mg/kg. Type of data set: ADME, organism-based. The following applies: in vivo. Put shortly: as §2
Data set [12] has as its target T2, Glucocorticoid receptor. Briefly: Transactivation activity of glucocorticoid receptor in HFF assessed as induction of aromatase activity by measuring beta-estradiol activity after 18 to 24 hrs by ELISA. The following applies: read-out: EC50.
Another data set is filed under the species Homo sapiens. Kind of data set: Selectivity ratio of IC50 for human recombinant glucocorticoid receptor to IC50 for human recombinant progesterone receptor.
Data set [13] can be described thus: Cmax in Sprague-Dawley rat at 30 mg/kg, po. Also on record: dose 30 mg/kg, route oral. The following applies: in vivo. In kind it is ADME, organism-based. In short, it runs like this: as §3
The subject of data set [14] is Mus musculus. Briefly: Toxicity in B10.R3 mouse collagen-induced arthritis model assessed as change in body fat level at 30 mg/kg, po qd for 5 weeks relative to control. In kind it is organism-based. Also on record: dose 30 mg/kg, route oral. The following applies: in vivo, 840 h. Put shortly: (§4)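 Arthritic B10.RIII CIA mice were dosed orally once daily for 5 weeks. At day 35 they were anesthetized with ketamine (50 mg/kg) and xylazine (15 mg/kg). Body fat was assessed by whole-body density scan. Serum triglycerides were measured by enzymatic kit (Wako L-Type TG-H) and free fatty acids by NEFA-C. Results are expressed as % change versus vehicle and compared by t-test.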

Data set [15] deals with Mus musculus. Kind of data set: Antiarthritic activity in B10.R3 mouse collagen-induced arthritis model assessed as AUC of disease progression inhibition at 30 mg/kg, po qd for 5 weeks. Type of data set: functional. The settings on record: B10.R3, 840 h. Put shortly:
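B10.RIII mice immunized with porcine type II collagen plus complete Freund's adjuvant were enrolled at the first signs of arthritis. They were dosed orally once daily for 5 weeks; vehicle was 30% Cremophor RH. All four paws were scored 1–4 (maximum 16 per animal). Disease-score AUCs from 10 mice per group were compared with vehicle by Mann–Whitney test.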

In data set [16] the test system is Mus musculus. Kind of data set: Toxicity in B10.R3 mouse collagen-induced arthritis model assessed as change in serum triglyceride level at 30 mg/kg, po qd for 5 weeks relative to control. In kind it is organism-based. Also on record: dose 30 mg/kg, route oral. The settings on record: in vivo, 840 h. In short, it runs like this:
as §4

Data set [17] has as its system Mus musculus. Briefly: Toxicity in B10.R3 mouse collagen-induced arthritis model assessed as change in serum free fatty acids level at 30 mg/kg, po qd for 5 weeks relative to control. Type of data set: organism-based. Also on record: dose 30 mg/kg, route oral. The following applies: in vivo, 840 h. Put shortly:
as §4

Data set [18] deals with Mus musculus. Kind of data set: Antiinflammatory activity in po dosed mouse plasma assessed as inhibition of LPS-induced TNFalpha production administered 1 hr before LPS challenge measured after 1 hr. Type of data set: functional. Put shortly: as §1

Consider `CC(C)(C[C@@](O)(Cc1cc2ccc(C#N)cc2[nH]1)C(F)(F)F)c1cc(S(C)(=O)=O)cc2c1OCC2`, for which the results for the Efficacy in data set [1] and in data set [6] were 10% and 88%, respectively. In the data set on Mus musculus [2], the inhibition in vivo at 10 mg/kg was found to be 88%. The Cmax in [3] came out at 6190 ng/mL; in data set [13], 955 ng/mL. Besides, the area under the curve AUC(0-inf) in [4] came out at 4850 ng·h/mL; in data set [10], 32700 ng·h/mL. Besides, the values for the negative logarithm of the EC50 (pEC50) on Glucocorticoid receptor [5] and at Glucocorticoid receptor [12] were less than 5.70 and 6.92, respectively. In addition, the Activity was -29% in the data set on Mus musculus [7], 6% with Mus musculus [14], 11% with Mus musculus [16] and 8% in the data set on Mus musculus [17]. Also, the half-life in data set [8] is 2.5 h. In [9], the Vd stood at 7.7 L/kg. Further, in data set [11], the bioavailability stood at 26%. Moreover, the Ratio IC50 in the data set filed under Homo sapiens is 100. The inhibition in vivo at 30 mg/kg in the data set on Mus musculus [15] was determined as 45%. Also, the ED50 in the data set on Mus musculus [18] was less than 3 mg/kg.

Regarding `COc1ccc(F)cc1C(C)(C)C[C@@](O)(Cc1cc2ccccc2[nH]1)C(F)(F)F`, in the data set with Mus musculus [2], the inhibition in vivo at 10 mg/kg turned out to be 35%. The Efficacy in data set [6] was 87%. Further, the pEC50 at Glucocorticoid receptor [12] is 7.74.
